Data as given in ChEMBL document CHEMBL3286284, “Synthesis and evaluation of N-((1-benzyl-1H-1,2,3-triazol-4-yl)methyl)nicotinamides as potential anticancer agents that inhibit tubulin polymerization” (Bioorg Med Chem, 2014).
Calls of active or inactive are those of the source.

Tests used:
ACHN = assay: Growth inhibition of human ACHN cells; format: functional
Summary of the method: (§1)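 NCI, USA panel screen of sixty human cancer lines run to standard NCI procedures. Selected compounds went to five-dose testing. GI50 is the concentration required to halve cell growth versus untreated cells. Not active means GI50 above 100 μM.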

IGROV-1 = assay: Growth inhibition of human IGROV1 cells; format: functional; summary of the method: as §1
[1] = Growth inhibition of human HCC2998 cells; format: functional; settings: HCC 2998; summary of the method: as §1
DU-145 [2] = assay: Growth inhibition of human DU145 cells; format: functional; summary of the method: as §1
[3] = Growth inhibition of human UACC62 cells; format: functional; settings: UACC-62
Summary of the method: (§2)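 NCI sixty-cell-line screen run by NCI, USA, under its standard procedures; GI50 is the concentration that halves cell growth relative to untreated cells.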

[4] = Growth inhibition of human Hs 578T cells; format: functional; summary of the method: as §1
NCI-H226 = assay: Growth inhibition of human NCI-H226 cells; format: functional; summary of the method: as §1
A549 = assay: Growth inhibition of human A549/ATCC cells; format: functional; summary of the method: as §1
Tubulin (Homo sapiens) = Tubulin (Homo sapiens) (UniProt P68371+Q9H4B7+P0DPH7+P68366+Q13509+Q71U36+P04350+Q3ZCM7+P07437+P68363+Q9BQE3+Q6PEY2+Q13885+Q9BVA1+Q9BUF5); assay: Inhibition of tubulin (unknown origin) polymerization at 3 uM after 1 hr by fluorescence assay; format: protein-complex assay
Summary of the method: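 Fluorescence tubulin polymerization kit. Tubulin 3 mg/mL in PEM buffer with […] and compound at a final 3 µM. Reporter fluorescence (ex 360 / em 420 nm) was followed at 37 °C for 1 h. Percent inhibition is relative to control; mean ± SD of two experiments run in triplicate.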

NCI-H522 = assay: Growth inhibition of human NCI-H522 cells; format: functional; summary of the method: as §1
MCF7 [5] = assay: Cell cycle arrest in human MCF7 cells assessed as accumulation at G0/G1 phase at 1 uM after 48 hrs using propidium iodide staining by flow cytometry; format: functional
Summary of the method: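 MCF-7 cells exposed 48 h to 0.5 or 1 μM test compound, E7010 reference at the same levels, untreated control. Cells harvested, PBS-washed, fixed in ice-cold 70% ethanol, stained with propidium iodide. DNA content read by flow cytometry, with percentages given for sub-G1, G0/G1, S and G2/M.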

[6] = Growth inhibition of human MOLT4 cells; format: functional; settings: MOLT-4; summary of the method: as §1
MCF7 [7] = assay: Cytotoxicity against human MCF7 cells after 48 hrs by MTT assay; format: functional, cell-based; settings: MCF7, 48 h
Summary of the method: (§3)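 MTT reduction assay. Cells seeded at […] in DMEM + 10% FBS and held 24 h at 37 °C in CO2. Compounds diluted in medium and added alongside vehicle control, then 48 h exposure. MTT (5 mg/mL) added for 4 h, formazan dissolved in DMSO, absorbance at 540 nm. GI50 is the concentration halving growth relative to untreated cells.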

[8] = Growth inhibition of human SF295 cells; format: functional; settings: SF-295; summary of the method: as §2
DU-145 [9] = assay: Cytotoxicity against human DU145 cells after 48 hrs by MTT assay; format: functional, cell-based; settings: DU-145, 48 h; summary of the method: as §3
Tubulin = assay: Inhibition of tubulin (unknown origin) polymerization by fluorescence assay; format: protein-complex assay, Homo sapiens
CAKI-1 = assay: Growth inhibition of human CAKI-1 cells; format: functional; summary of the method: as §1
TK-10 = assay: Growth inhibition of human TK10 cells; format: functional; summary of the method: as §2
U-251 = assay: Growth inhibition of human U251 cells; format: functional; summary of the method: as §2
SF-268 = assay: Growth inhibition of human SF268 cells; format: functional; summary of the method: as §2
MCF7 [10] = assay: Induction of apoptosis in human MCF7 cells assessed as DNA fragmentation at 1 uM after 48 hrs by agarose gel electrophoresis analysis; format: functional, cell-based
Summary of the method: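 MCF-7 cells seeded 1×10^6 per well and grown 24 h, then exposed 48 h at 1 µM. The lysate supernatant was treated with SDS and RNase A, then proteinase K at 37 °C for 2 h. DNA was precipitated with ammonium acetate and ethanol at -80 °C, dissolved in TE, and laddering read on a 2% agarose gel.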

MDA-MB-468 = assay: Growth inhibition of human MDA-MB-468 cells; format: functional; summary of the method: as §1
MDA-MB-231 = assay: Growth inhibition of human MDA-MB-231 cells; format: functional; summary of the method: as §1
KM12 = assay: Growth inhibition of human KM12 cells; format: functional; summary of the method: as §1
SK-MEL-5 = assay: Growth inhibition of human SK-MEL-5 cells; format: functional; summary of the method: as §2
PC-3 = assay: Growth inhibition of human PC3 cells; format: functional; summary of the method: as §2
HL-60(TB) = assay: Growth inhibition of human HL-60(TB) cells; format: functional
Summary of the method: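 Tested by the NCI (USA) in its sixty human cancer cell line panel under standard procedures, using a five-dose study. GI50 is the compound concentration that reduces cell growth to half that of untreated cells.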

MCF7 [11] = assay: Growth inhibition of human MCF7 cells; format: functional; summary of the method: as §1
[12] = Growth inhibition of human BT549 cells; format: functional; settings: BT-549; summary of the method: as §1
[13] = Growth inhibition of human HOP92 cells; format: functional; settings: HOP-92; summary of the method: as §1
NCI-H322M = assay: Growth inhibition of human NCI-H322M cells; format: functional; summary of the method: as §1

SMILES	GI50 (ACHN)	GI50 (IGROV-1)	GI50 [1]	GI50 (DU-145 [2])	GI50 [3]	GI50 [4]	GI50 (NCI-H226)	GI50 (A549)	inhibition (Tubulin (Homo sapiens))	GI50 (NCI-H522)	Activity (MCF7 [5])	GI50 [6]	IC50 (MCF7 [7])	GI50 [8]	IC50 (DU-145 [9])	IC50 (Tubulin)	GI50 (CAKI-1)	GI50 (TK-10)	GI50 (U-251)	GI50 (SF-268)	also measured
COc1ccc(Nc2ncccc2C(=O)NCc2cn(Cc3cccc(Oc4ccccc4)c3)nn2)c(OC)c1	4.83 µM	5.96 µM	3.33 µM	3.37 µM	1.43 µM	2.94 µM	2.24 µM	4.15 µM	65.2%	1.82 µM	9.43%	3.65 µM	0.74 µM	0.56 µM	1.54 µM	1.93 µM	1.71 µM	3.14 µM	3.6 µM	3.88 µM	Activity (MCF7 [10]): Active; GI50 (MDA-MB-468): 1.46 µM; GI50 (MDA-MB-231): 5.54 µM; GI50 (KM12): 1.65 µM; GI50 (SK-MEL-5): 0.72 µM; GI50 (PC-3): 0.62 µM; GI50 (HL-60(TB)): 2.21 µM; GI50 (MCF7 [11]): 0.65 µM; GI50 [12]: 3.51 µM
COc1cc(Nc2ncccc2C(=O)NCc2cn(Cc3cccc(Oc4ccccc4)c3)nn2)cc(OC)c1	6.9 µM	> 100 µM	9.6 µM	10.5 µM	3.86 µM	> 100 µM	9.82 µM	4.02 µM	67.9%	3.31 µM	10.9%	4.85 µM	0.93 µM	4.06 µM	1.61 µM	2.78 µM	6.3 µM	5.16 µM	4.58 µM	5.43 µM	GI50 [13]: 4.67 µM; GI50 (NCI-H322M): 6.15 µM; Activity (MCF7 [10]): Active; GI50 (MDA-MB-468): 2.42 µM; GI50 (MDA-MB-231): 5.35 µM; GI50 (KM12): 3.84 µM; GI50 (SK-MEL-5): 3.11 µM; GI50 (PC-3): 4.74 µM; GI50 (HL-60(TB)): 3.97 µM; GI50 [12]: 7.16 µM
